Assay results published in ChEMBL document CHEMBL4732121, “Imidazo[1,2-a]quinoxalines for melanoma treatment with original mechanism of action” (Eur J Med Chem, 2021).
Active and inactive are the calls of the source. The calls are words filed in the database; no cut-off is given here.

Legend:
A-375 [1] = test: Antiproliferative activity against human A-375 cells assessed as reduction in cell viability measured after 96 hrs by MTT assay; format: functional, cell-based; conditions: Homo sapiens, A-375, 96 h
Method in brief: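 A375 cells in RPMI-1640 with 10% heat-inactivated FBS, 2 mM L-glutamine and antibiotics, 37°C, 5% CO₂. Seeded at 5000 cells/well and attached overnight, then exposed to 10⁻⁵–3.2.10⁻⁹ M in 0.15% DMSO/medium for 96 h. MTT at 0.5 mg/ml final for 4 h, formazan dissolved in 10% SDS/0.01 M HCl, OD 570 nm. At least three experiments in triplicate; IC50 from sigmoidal dose–response curves.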

A-375 [2] = test: Antitumor activity against human A-375 cells xenografted in Balb/c nude mouse assessed as change in tumor stroma at 75 mg/kg, ip administered 3 times a week during first week and twice a week for next 2 weeks measured post last dose by trichrome staining based histopathological analysis; format: functional, organism-based; conditions: time 3.0 weeks
Method in brief: (§1)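 Balb/c nude mice given 10×10^6 A375 cells in PBS subcutaneously in the right flank under isoflurane. Groups of 6-12 allocated on Day 14 at 110-130 mm^3 mean tumor volume; dosed ip for three weeks. Drug in DMSO/Tween 80 (1:1) diluted with saline; vehicle DMSO/Tween 80/saline (1:1:8). Tumors fixed in buffered 3.7% formalin and read blind by a veterinary pathologist after mid-sagittal section.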

[3] = Inhibition of pig brain tubulin polymerization at 5 uM measured after 45 mins by turbidimetry based spectrophotometric method relative to control; format: tissue-based, Sus scrofa; conditions: 0.75 h
MeWo = test: Antiproliferative activity against human MeWo cells assessed as reduction in cell viability measured after 96 hrs by MTT assay; format: functional, cell-based
A2058 = test: Antiproliferative activity against human A2058 cells assessed as reduction in cell viability measured after 96 hrs by MTT assay; format: functional, cell-based; conditions: A2058, 96 h
IPC-298 = test: Antiproliferative activity against human IPC-298 cells assessed as reduction in cell viability measured after 96 hrs by MTT assay; format: functional, cell-based; conditions: IPC-298, 96 h
[4] = Cytotoxicity against human PBMC cells assessed as reduction in cell viability at 0.2 mM measured after 96 hrs by MTT assay; format: cell-based; conditions: 200 µM
A-375 [5] = test: Antitumor activity against human A-375 cells xenografted in Balb/c nude mouse assessed as reduction in tumor size at 75 mg/kg, ip administered 3 times a week during first week and twice a week for 2 week by caliper method relative to control; format: functional; design: scale not given: the % may be the effect or the level left; conditions: time 3 weeks; method in brief: as §1
[6] = Toxicity in Balb/c nude mouse xenografted with human A-375 cells assessed as reduction in body weight at 75 mg/kg, ip administered 3 times a week during first week and twice a week for 2 week; format: organism-based; conditions: in vivo, 504 h, time 3 weeks
Method in brief: (§2)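 Balb/c nude mice inoculated s.c. in right flank with 10×10^6 A375 cells in PBS under isoflurane; dosing started once mean tumor volume reached 110-130 mm3, groups allocated Day 14. IP dosing for three weeks; vehicle DMSO/Tween 80 (vol/vol) plus injectable saline (8 vol), solutions made daily. Body weight followed during treatment; gross pathology at study termination; n = 4 mice per group reported.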

[7] = Toxicity in Balb/c nude mouse xenografted with human A-375 cells assessed as morbidity at 75 mg/kg, ip administered 3 times a week during first week and twice a week for 2 week; format: organism-based; conditions: in vivo, 504 h, time 3 weeks; method in brief: as §2
[8] = Toxicity in Balb/c nude mouse xenografted with human A-375 cells assessed as mortality at 75 mg/kg, ip administered 3 times a week during first week and twice a week for 2 week; format: organism-based; conditions: in vivo, 504 h, time 3 weeks; method in brief: as §2
[9] = Toxicity in Balb/c nude mouse xenografted with human A-375 cells assessed as effect on liver pathology at 75 mg/kg, ip administered 3 times a week during first week and twice a week for 2 week measured post last dose by pathological analysis; format: organism-based; conditions: in vivo, 504 h, time 3 weeks; method in brief: as §2
[10] = Toxicity in Balb/c nude mouse xenografted with human A-375 cells assessed as effect on spleen pathology at 75 mg/kg, ip administered 3 times a week during first week and twice a week for 2 week measured post last dose by pathological analysis; format: organism-based; conditions: in vivo, 504 h, time 3 weeks; method in brief: as §2
[11] = Toxicity in Balb/c nude mouse xenografted with human A-375 cells assessed as effect on gut pathology at 75 mg/kg, ip administered 3 times a week during first week and twice a week for 2 week measured post last dose by pathological analysis; format: organism-based; conditions: in vivo, 504 h, time 3 weeks; method in brief: as §2
[12] = Toxicity in Balb/c nude mouse xenografted with human A-375 cells assessed as effect on pancreas pathology at 75 mg/kg, ip administered 3 times a week during first week and twice a week for 2 week measured post last dose by pathological analysis; format: organism-based; conditions: in vivo, 504 h, time 3 weeks; method in brief: as §2
A-375 [13] = test: Antitumor activity against human A-375 cells xenografted in Balb/c nude mouse assessed as reduction in tumor size at 30 mg/kg, ip administered 5 times a week for 3 weeks by caliper method; format: functional, organism-based; method in brief: as §1
[14] = Toxicity in Balb/c nude mouse xenografted with human A-375 cells assessed as change in body weight at 30 mg/kg, ip administered 5 times a week for 3 weeks; format: organism-based; conditions: in vivo, 504 h
[15] = Toxicity in Balb/c nude mouse xenografted with human A-375 cells assessed as adverse effect at 30 mg/kg, ip administered 5 times a week for 3 weeks; format: organism-based; conditions: in vivo, 504 h
[16] = Toxicity in Balb/c nude mouse xenografted with human A-375 cells assessed as pathological changes at 30 mg/kg, ip administered 5 times a week for 3 weeks measured post last dose by histopathological analysis; format: organism-based; conditions: in vivo, 504 h
A-375 [17] = test: Antitumor activity against human A-375 cells xenografted in Balb/c nude mouse assessed as reduction in tumor size at 25 mg/kg, ip administered 3 times a week for 3 weeks by caliper method relative to control; format: functional; design: scale not given: the % may be the effect or the level left; method in brief: as §1
A-375 [18] = test: Antitumor activity against human A-375 cells xenografted in Balb/c nude mouse assessed as reduction in tumor weight at 30 mg/kg, ip administered 5 times a week for 3 weeks measured post last dose; format: functional, organism-based; method in brief: as §1
A-375 [19] = test: Antitumor activity against human A-375 cells xenografted in Balb/c nude mouse assessed as reduction in tumor weight at 75 mg/kg, ip administered 3 times a week during first week and twice a week for next 2 weeks measured post last dose; format: functional, organism-based; conditions: time 3.0 weeks; method in brief: as §1
A-375 [20] = test: Antitumor activity against human A-375 cells xenografted in Balb/c nude mouse assessed as reduction in tumor weight at 25 mg/kg, ip administered 3 times a week for 3 weeks measured post last dose; format: functional, organism-based; method in brief: as §1
A-375 [21] = test: Antitumor activity against human A-375 cells xenografted in ip dosed Balb/c nude mouse assessed as reduction in tumor weight administered 3 times a week for 3 weeks measured post last dose; format: functional, organism-based; conditions: dose 25-75 mg/kg
A-375 [22] = test: Antitumor activity against human A-375 cells xenografted in ip dosed Balb/c nude mouse assessed as reduction in tumor size administered 3 times a week for 3 weeks by caliper method; format: functional, organism-based; conditions: dose 25-75 mg/kg
A-375 [23] = test: Antitumor activity against human A-375 cells xenografted in Balb/c nude mouse assessed as change in tumor stroma at 30 mg/kg, ip administered 5 times a week for 3 weeks measured post last dose by trichrome staining based histopathological analysis; format: functional, organism-based; method in brief: as §1
A-375 [24] = test: Antitumor activity against human A-375 cells xenografted in Balb/c nude mouse assessed as change in tumor stroma at 25 mg/kg, ip administered 3 times a week for 3 weeks measured post last dose by trichrome staining based histopathological analysis; format: functional, organism-based; method in brief: as §1
A-375 [25] = test: Antitumor activity against human A-375 cells xenografted in Balb/c nude mouse assessed as change in tumor inflammation at 75 mg/kg, ip administered 3 times a week during first week and twice a week for next 2 weeks measured post last dose by trichrome staining based histopathological analysis; format: functional, organism-based; conditions: time 3.0 weeks; method in brief: as §1
A-375 [26] = test: Antitumor activity against human A-375 cells xenografted in Balb/c nude mouse assessed as change in tumor inflammation at 30 mg/kg, ip administered 5 times a week for 3 weeks measured post last dose by trichrome staining based histopathological analysis; format: functional, organism-based; method in brief: as §1
A-375 [27] = test: Antitumor activity against human A-375 cells xenografted in Balb/c nude mouse assessed as change in tumor inflammation at 25 mg/kg, ip administered 3 times a week for 3 weeks measured post last dose by trichrome staining based histopathological analysis; format: functional, organism-based; method in brief: as §1
A-375 [28] = test: Antitumor activity against human A-375 cells xenografted in Balb/c nude mouse assessed as vascularization at 75 mg/kg, ip administered 3 times a week during first week and twice a week for next 2 weeks measured post last dose by trichrome staining based histopathological analysis; format: functional, organism-based; conditions: time 3.0 weeks; method in brief: as §1
A-375 [29] = test: Antitumor activity against human A-375 cells xenografted in Balb/c nude mouse assessed as vascularization at 30 mg/kg, ip administered 5 times a week for 3 weeks measured post last dose by trichrome staining based histopathological analysis; format: functional, organism-based; method in brief: as §1
A-375 [30] = test: Antitumor activity against human A-375 cells xenografted in Balb/c nude mouse assessed as vascularization at 25 mg/kg, ip administered 3 times a week for 3 weeks measured post last dose by trichrome staining based histopathological analysis; format: functional, organism-based; method in brief: as §1
A-375 [31] = test: Antitumor activity against human A-375 cells xenografted in Balb/c nude mouse assessed as reduction in cell invasion at 75 mg/kg, ip administered 3 times a week during first week and twice a week for next 2 weeks measured post last dose; format: functional, organism-based; conditions: time 3.0 weeks; method in brief: as §1
A-375 [32] = test: Antitumor activity against human A-375 cells xenografted in Balb/c nude mouse assessed as reduction in cell invasion at 30 mg/kg, ip administered 5 times a week for 3 weeks measured post last dose; format: functional, organism-based; method in brief: as §1
A-375 [33] = test: Antitumor activity against human A-375 cells xenografted in Balb/c nude mouse assessed as reduction in cell invasion at 25 mg/kg, ip administered 3 times a week for 3 weeks measured post last dose; format: functional, organism-based; method in brief: as §1
A-375 [34] = test: Antitumor activity against human A-375 cells xenografted in Balb/c nude mouse assessed as reduction in mitotic index at 75 mg/kg, ip administered 3 times a week during first week and twice a week for next 2 weeks measured post last dose; format: functional, organism-based; conditions: time 3.0 weeks; method in brief: as §1
A-375 [35] = test: Antitumor activity against human A-375 cells xenografted in Balb/c nude mouse assessed as reduction in mitotic index at 30 mg/kg, ip administered 5 times a week for 3 weeks measured post last dose; format: functional, organism-based; method in brief: as §1
A-375 [36] = test: Antitumor activity against human A-375 cells xenografted in Balb/c nude mouse assessed as reduction in mitotic index at 25 mg/kg, ip administered 3 times a week for 3 weeks measured post last dose; format: functional, organism-based; method in brief: as §1

Nc1nc2ccccc2n2c(-c3ccc(O)c(O)c3)cnc12
IC50 (A-375 [1]): 60 nM

NCCNc1nc2ccccc2n2c(-c3ccc(O)c(O)c3)cnc12
IC50 (A-375 [1]): 1280 nM

NCCCNc1nc2ccccc2n2c(-c3ccc(O)c(O)c3)cnc12
IC50 (A-375 [1]): 5590 nM

Oc1ccc(-c2cnc3c(N4CCNCC4)nc4ccccc4n23)cc1O
IC50 (A-375 [1]): > 10000 nM

Oc1ccc(-c2cnc3c(O)nc4ccccc4n23)cc1O
IC50 (A-375 [1]): > 10000 nM

COc1ccc(-c2cnc3c(NCCCCCCNC(=O)OC(C)(C)C)nc4ccccc4n23)cc1OC
IC50 (A-375 [1]): > 10000 nM

COc1ccc(-c2cnc3c(NCCNC(=O)OC(C)(C)C)nc4ccccc4n23)cc1OC
IC50 (A-375 [1]): > 10000 nM

CNc1nc2cc(OC(F)(F)F)ccc2n2c(-c3ccc(O)c(O)c3)cnc12
IC50 (A-375 [1]): 199 nM

COc1ccc(-c2cnc3c(N)nccn23)cc1OC
IC50 (A-375 [1]): > 10000 nM

CNc1nc2ccc(C(F)(F)F)cc2n2c(-c3ccc(O)c(O)c3)cnc12
IC50 (A-375 [1]): > 10000 nM

CNc1nc2ccccc2n2c(-c3ccc(O)c(O)c3)cnc12
Activity (A-375 [2]): inactive
inhibition (INH) [3]: Not Active
IC50 (A-375 [1]): 3 nM
IC50 (MeWo): 3 nM
IC50 (A2058): 4 nM
IC50 (IPC-298): 40 nM
Activity [4]: Non-Toxic
Activity (A-375 [5]): 80%
Activity [6]: Toxic
Activity [7]: Toxic
Activity [8]: Toxic
Activity [9]: Toxic
Activity [10]: Toxic
Activity [11]: Toxic
Activity [12]: Toxic
Activity (A-375 [13]): Active
Activity [14]: Non-Toxic
Activity [15]: Non-Toxic
Activity [16]: Non-Toxic
Activity (A-375 [17]): 50%
Activity (A-375 [18]): Active
Activity (A-375 [19]): Active
Activity (A-375 [20]): Active
Activity (A-375 [21]): Dose-dependent effect
Activity (A-375 [22]): Dose-dependent effect
Activity (A-375 [23]): inactive
Activity (A-375 [24]): inactive
Activity (A-375 [25]): inactive
Activity (A-375 [26]): inactive
Activity (A-375 [27]): inactive
Activity (A-375 [28]): inactive
Activity (A-375 [29]): inactive
Activity (A-375 [30]): inactive
Activity (A-375 [31]): Active
Activity (A-375 [32]): Active
Activity (A-375 [33]): Active
Activity (A-375 [34]): Active
Activity (A-375 [35]): Active
Activity (A-375 [36]): Active

CN(C)c1nc2ccccc2n2c(-c3ccc(O)c(O)c3)cnc12
IC50 (A-375 [1]): 30 nM

NCCCCCCNc1nc2ccccc2n2c(-c3ccc(O)c(O)c3)cnc12
IC50 (A-375 [1]): 5690 nM

COc1ccc(-c2cnc3c(N4CCN(C(=O)OC(C)(C)C)CC4)nc4ccccc4n23)cc1OC
IC50 (A-375 [1]): > 10000 nM
